The values below come from ChEMBL document CHEMBL1141257, “Solanapyrone analogues from a Hawaiian fungicolous fungus” (J Nat Prod, 2007).

Values after ≈ are worked out from the molar mass of the structure shown. Active and inactive are the calls of the source. The calls are words filed in the database; no cut-off is given here.

The subject of test [1] is Staphylococcus aureus. Description: Antibacterial activity against Staphylococcus aureus ATCC 25923 at 50 ug/disk after 4 days. The test is classed as functional. The settings on record: for zone of inhibition at 50 µg/disc: ATCC 25923, 96 h, read-out: IZ. The method, boiled down:
(§1)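 Standard agar disk diffusion assay with 50 μg loaded per disk. Zones were read after 4 days as clear zones of inhibition in mm. For S. aureus, the zone of reduced growth was also measured in mm.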

Test [2] relates to Candida albicans. Description: Antifungal activity against Candida albicans ATCC 14053. The test is classed as functional. The essentials: as §1
The test system of test [3] is Escherichia coli. Description: […] activity against Escherichia coli ATCC 25922. It counts as functional, organism-based. The method, boiled down: as §1
Test [4] concerns Candida albicans. Description: Antifungal activity against Candida albicans ATCC 14053 at 50 ug/disk. The test is classed as functional. The following applies: read-out: IZ. The essentials:
as §1

The test system of test [5] is Aspergillus flavus. In words: Antifungal activity against Aspergillus flavus NRRL 6541. The test is classed as functional, organism-based. The essentials:
(§2)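 Disk diffusion assay against the fungus with 200 μg of compound per disk; zones of inhibition were read and followed over 4 days. A further evaluation reported MIC and IC50 values, with the antifungal standard run under the same protocols.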

Test [6] deals with Fusarium verticillioides. In words: Antifungal activity against Fusarium verticillioides NRRL 25457. It counts as functional, organism-based. The essentials: as §2
In test [7] the test system is Aspergillus flavus. Description: Antifungal activity against Aspergillus flavus NRRL 6541 at 200 ug/disk after 4 days. It counts as functional. The settings on record: NRRL 6541, 96 h, read-out: IZ. The essentials:
(§3)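 Disk diffusion assay with 200 μg applied per disk; the diameter of the growth-inhibition zone was read in mm, and persistence of the zone was followed over 4 days.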

Test [8] deals with Fusarium verticillioides. In words: Antifungal activity against Fusarium verticillioides NRRL 25457 at 200 ug/disk after 4 days. It counts as functional. The following applies: NRRL 25457, 96 h, read-out: IZ. The essentials: as §3
The subject of test [9] is Staphylococcus aureus. Description: Antibacterial activity against Staphylococcus aureus ATCC 25923 assessed as zone of reduced growth at 50 ug/disk after 4 days. It counts as functional. The following applies: ATCC 25923, 96 h, read-out: IZ. The method, boiled down: as §1

`C[C@H]1CCC[C@@H]2C=C[C@H](C)[C@@](C)(C3=CC(=O)/C(=C/N)C(=O)O3)[C@H]12`: the result in test [1], in [2] and in test [3] was inactive.

Consider `CCCCC[C@@H](O)[C@H]1C(=O)O[C@H](C)[C@@H](O)/C=C/C=C/C=C/C=C/C=C(\C)[C@@H](O)C[C@H](O)C[C@H](O)C[C@H](O)C[C@H](O)C[C@H](O)C[C@@H]1O` [FILIPIN], for which the zone of inhibition at 50 µg/disc in test [4] worked out at 23 mm.

`COc1cc([C@@]2(C)[C@H]3[C@H](C=C[C@H]2C)CCC[C@@H]3C)oc(=O)c1CO`: the result in [1], in [2] and in test [3] was inactive.

As a reminder, the IC50 is the point on the concentration scale where inhibition reaches its midpoint. Regarding NYSTATIN [listing 1 of 2 here], the half-inhibitory concentration (IC50) was determined as 5 µg/mL in test [5] and 3 µg/mL in test [6].

For the molecule `C[C@H]1CCC[C@@H]2C=C[C@H](C)[C@@](C)(C3=CC(=O)/C(=C\NCCO)C(=O)O3)[C@H]12` [SOLANAPYRONE K], the zone of inhibition at 50 µg/disc in test [1] stood at 9 mm. The “inhibition zone (IZ)” value in test [2] was determined as 13 mm.

A word on the MIC: it is the least concentration at which growth counts as inhibited. A high value points to a need for much substance. In the case of `COc1cc([C@@]2(C)[C@@H]3[C@@H](C)CCC[C@@H]3C=C[C@@H]2C)oc(=O)c1C=O` [SOLANAPYRONE J], the zone of inhibition at 200 µg/disc in [7] and in test [8] was 30 mm in each case. Moreover, the minimum inhibitory concentration (MIC) turned out to be 20 µg/mL (≈ 60.5 µM) in test [5] (Aspergillus flavus, NRRL 6541) and 24 µg/mL (≈ 72.6 µM) in test [6] (Fusarium verticillioides, NRRL 25457). In addition, the IC50 is 8.6 µg/mL (≈ 26 µM) in [5] (Aspergillus flavus, NRRL 6541, read-out: IC50) and 15 µg/mL (≈ 45.4 µM) in [6] (Fusarium verticillioides, NRRL 25457, read-out: IC50). Besides, the zone of inhibition at 50 µg/disc in [9] amounted to 21 mm; in test [1], 17 mm. Also, the “inhibition zone (IZ)” value in [2] came out at 19 mm.

Turning to NYSTATIN [listing 2 of 2 here], the minimal inhibitory concentration (MIC) in test [5] and in test [6] was 10 µg/mL in each case.
